ChEMBL document CHEMBL4145543, “Synthesis and pharmacological evaluation of 6,7-dimethoxy-1,2,3,4-tetrahydroisoquinoline derivatives as sigma-2 receptor ligands” (Eur J Med Chem, 2018)

What was measured:
[1] = target: Sigma non-opioid intracellular receptor 1 (Cavia porcellus) (UniProt Q60492); test: Displacement of [3H]-(+)-pentazocine from sigma-1 receptor in guinea pig brain membranes at 1 uM after 120 mins by microbeta scintillation counting method relative to control; format: cell membranes; conditions: Membrane
Summary of the method: (§1)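 Single-point screen at 1 µM for displacement of [3H](+)-pentazocine (sigma-1, guinea pig brain membranes) or [3H]-DTG (sigma-2, rat liver membranes, with 100 nM (+)-pentazocine); 25 °C, pH 8.0 Tris buffer. Hits were defined as >50% displacement.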

[2] = target: Sigma non-opioid intracellular receptor 1 (Cavia porcellus, UniProt Q60492); test: Displacement of [3H]-(+)-pentazocine from sigma-1 receptor in guinea pig brain membranes after 120 mins by microbeta scintillation counting method; format: cell membranes, Membrane
Summary of the method: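 Guinea pig brain membranes (frozen brains minus cerebellum; 300 µg) incubated with 6 nM [3H]-(+)-pentazocine stock (~42 Ci/mmol), 50 mM Tris-HCl pH 8.0, 25 °C, 120 min. Compounds from ethanol, 0.1-1000 nM, 10 points. Ice-cold 10 mM Tris stop, GF/B filtration, scintillation counting. Nonspecific defined with (+)-pentazocine or haloperidol (10 µM).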

KYSE-140 = test: Cytotoxicity against human KYSE-140 cells after 48 hrs by CCK8 assay; format: functional, cell-based; conditions: KYSE-140, 48 h
Summary of the method: (§2)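 Exponentially growing Huh7 or KYSE-140 cells seeded at 4,000 cells/well, adhered overnight, then exposed to 6 concentrations for 48 h; DMSO vehicle control. CCK-8 added, 2 h at 37 °C in dark, absorbance at 450 nm. Viability as percent of control OD; IC50 by curve fitting, at least three experiments.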

Huh-7 = test: Cytotoxicity against human HuH7 cells after 48 hrs by CCK8 assay; format: functional, cell-based; conditions: Huh-7, 48 h; summary of the method: as §2
[3] = target: T1, Sigma intracellular receptor 2 (Rattus norvegicus, UniProt Q5U3Y7); test: Displacement of [3H]DTG from sigma-2 receptor in Sprague-Dawley rat liver membranes after 120 mins in presence of (+)-pentazocine by microbeta scintillation counting method; format: cell membranes, Membrane
T1 sequence (Q5U3Y7 whole entry): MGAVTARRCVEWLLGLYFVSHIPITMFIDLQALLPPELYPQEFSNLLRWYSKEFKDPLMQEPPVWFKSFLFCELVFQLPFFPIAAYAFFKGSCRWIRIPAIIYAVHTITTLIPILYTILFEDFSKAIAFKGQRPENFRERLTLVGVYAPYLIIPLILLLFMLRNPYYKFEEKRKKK

[4] = target: T2, Sigma intracellular receptor 2 (Rattus norvegicus) (UniProt Q5U3Y7); test: Displacement of [3H]DTG from sigma-2 receptor in Sprague-Dawley rat liver membranes at 1 uM after 120 mins in presence of (+)-pentazocine by microbeta scintillation counting method relative to control; format: cell membranes; conditions: Membrane; summary of the method: as §1
T2 sequence (whole entry): T1 sequence (Q5U3Y7 whole entry)

[5] = Selectivity ratio of Ki for sigma-1 receptor in guinea pig brain membranes to Ki for sigma-2 receptor in Sprague-Dawley rat liver membranes; format: cell membranes
[6] = target: Sigma intracellular receptor 2 (Homo sapiens, UniProt Q5BJF2); test: Binding affinity to sigma-2 receptor (unknown origin)
[7] = target: Sigma non-opioid intracellular receptor 1 (Homo sapiens, UniProt Q99720); test: Binding affinity to sigma-1 receptor (unknown origin)
Sigma non-opioid intracellular receptor 1 (Homo sapiens, UniProt Q99720), sequence (Q99720 whole entry): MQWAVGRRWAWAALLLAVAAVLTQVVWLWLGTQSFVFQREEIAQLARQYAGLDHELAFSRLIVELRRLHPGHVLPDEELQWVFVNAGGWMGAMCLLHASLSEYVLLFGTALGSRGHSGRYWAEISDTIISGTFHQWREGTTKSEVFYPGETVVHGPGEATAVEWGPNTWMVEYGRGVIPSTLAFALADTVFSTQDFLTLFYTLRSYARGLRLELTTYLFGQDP

Sigma non-opioid intracellular receptor 1 (Cavia porcellus), sequence (Q60492 whole entry): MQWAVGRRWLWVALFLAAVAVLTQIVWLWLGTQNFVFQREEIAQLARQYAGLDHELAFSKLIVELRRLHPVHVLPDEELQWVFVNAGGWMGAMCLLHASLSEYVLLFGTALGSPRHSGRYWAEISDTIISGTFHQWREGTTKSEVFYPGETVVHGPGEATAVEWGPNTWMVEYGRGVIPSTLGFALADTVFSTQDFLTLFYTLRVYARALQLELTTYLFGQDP
Sigma non-opioid intracellular receptor 1 (Cavia porcellus, UniProt Q60492), sequence (Q60492 whole entry): as above
Sigma intracellular receptor 2 (Homo sapiens, UniProt Q5BJF2), sequence (Q5BJF2 whole entry): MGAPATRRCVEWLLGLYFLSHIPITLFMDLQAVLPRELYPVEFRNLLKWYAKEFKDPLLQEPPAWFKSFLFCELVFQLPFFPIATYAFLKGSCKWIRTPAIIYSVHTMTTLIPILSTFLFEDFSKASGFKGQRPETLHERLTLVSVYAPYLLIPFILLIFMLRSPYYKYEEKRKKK

SMILES	inhibition [1] [%]	Ki [2] [nM]	IC50 (KYSE-140) [nM]	IC50 (Huh-7) [nM]	Ki [3] [nM]	inhibition [4] [%]	Ratio Ki [5]	Ki [6] [nM]	Ki [7] [nM]
COc1cc2c(cc1OC)CN(CCC(=O)c1c(C)c(OC)c(OC)c(OC)c1O)CC2	> 50	> 1000	93700	81600	> 1000	> 50	–	–	–
COc1cc2c(cc1OC)CN(CCCn1cnc3cc(OC)c(OC)cc3c1=O)CC2	> 50	> 1000	> 100	> 100	13.9	> 50	> 71.9	–	–
COc1ccc(C(O)CCCCN2CCc3cc(OC)c(OC)cc3C2)c(C)c1 (stereo unspecified)	> 50	> 1000	14900	12500	5.2	> 50	> 192	–	–
COc1ccc(C(=O)CN2CCc3cc(OC)c(OC)cc3C2)c(OC)c1	> 50	> 1000	> 100	> 100	53.8	> 50	> 18	–	–
c1ccc2c(c1)c1ccccc1n2CCCN1CCN(C2CCCCC2)CC1	–	–	–	–	–	–	–	12.6	3450
COc1ccc(C(=O)CCN2CCc3cc(OC)c(OC)cc3C2)c(OC)c1	> 50	> 1000	> 100	75300	68.1	> 50	> 14	–	–
COc1cc2c(cc1OC)CN(CCCCNC(=O)c1cc(I)cc(OC)c1OCC[18F])CC2	–	–	–	–	–	–	–	0.26	2150
COc1cc2c(cc1OC)CN(CCCCn1cnc3cc(Cl)c([N+](=O)[O-])cc3c1=O)CC2	> 50	> 1000	> 100	> 100	> 1000	> 50	–	–	–
COc1cc2c(cc1OC)CN(CCn1cnc3cc(Cl)c([N+](=O)[O-])cc3c1=O)CC2	> 50	> 1000	> 100	> 100	> 1000	> 50	–	–	–
COc1cc2c(cc1OC)CN(CCCCn1cnc3cc(OC)c(OC)cc3c1=O)CC2	> 50	> 1000	> 100	> 100	43.8	> 50	> 22.8	–	–
COc1ccc(C(O)CCN2CCc3cc(OC)c(OC)cc3C2)c(C)c1 (stereo unspecified)	> 50	> 1000	> 100	> 100	18.2	> 50	> 55	–	–
COc1ccc(C(O)CCCCN2CCc3cc(OC)c(OC)cc3C2)c(OC)c1 (stereo unspecified)	> 50	> 1000	–	–	6.2	> 50	> 161	–	–
COc1ccc(C(=O)CCCCN2CCc3cc(OC)c(OC)cc3C2)c(C)c1	> 50	> 1000	> 100	> 100	5.1	> 50	> 196	–	–
CC[C@H]1C[C@@H]2C[C@H]3c4[nH]c5ccc(OC)cc5c4CCN(C2)[C@@H]13	–	–	–	–	–	–	–	90.4	9310
COc1ccc(C(=O)CCN2CCc3cc(OC)c(OC)cc3C2)c(C)c1	> 50	13.3	60100	42800	23.7	> 50	0.5	–	–
COc1cc2c(cc1OC)CN(CCCn1cnc3cc(Cl)c([N+](=O)[O-])cc3c1=O)CC2	> 50	> 1000	> 100	> 100	> 1000	> 50	–	–	–
COc1ccc(C)cc1NC(=O)OC1C[C@H]2CCC[C@H](C1)N2CCCCCCN (stereo partly specified)	–	–	–	–	–	–	–	5.19	1420
CCn1c(=O)n(C(=O)NC2C[C@@H]3CC[C@@H](C2)N3C)c2ccccc21 (stereo partly specified)	–	–	–	–	–	–	–	32	6300
COc1ccc(C(O)CCN2CCc3cc(OC)c(OC)cc3C2)c(OC)c1 (stereo unspecified)	> 50	> 1000	26100	45900	30.2	> 50	> 33	–	–
COc1ccc(C(=O)CCCCN2CCc3cc(OC)c(OC)cc3C2)c(OC)c1	> 50	32.9	88300	> 100	5.8	> 50	5.6	–	–
COc1ccc(C(O)CN2CCc3cc(OC)c(OC)cc3C2)c(OC)c1 (stereo unspecified)	> 50	> 1000	> 100	> 100	62	> 50	> 16	–	–
